From BindingDB's records for doi:10.1021/jm950541c (Georgia Institute of Technology, 1996) come the findings set out here.

The assay has as its target T1, Calpain-2 catalytic subunit (Homo sapiens, UniProt P17655).
T1 sequence (P17655 whole entry): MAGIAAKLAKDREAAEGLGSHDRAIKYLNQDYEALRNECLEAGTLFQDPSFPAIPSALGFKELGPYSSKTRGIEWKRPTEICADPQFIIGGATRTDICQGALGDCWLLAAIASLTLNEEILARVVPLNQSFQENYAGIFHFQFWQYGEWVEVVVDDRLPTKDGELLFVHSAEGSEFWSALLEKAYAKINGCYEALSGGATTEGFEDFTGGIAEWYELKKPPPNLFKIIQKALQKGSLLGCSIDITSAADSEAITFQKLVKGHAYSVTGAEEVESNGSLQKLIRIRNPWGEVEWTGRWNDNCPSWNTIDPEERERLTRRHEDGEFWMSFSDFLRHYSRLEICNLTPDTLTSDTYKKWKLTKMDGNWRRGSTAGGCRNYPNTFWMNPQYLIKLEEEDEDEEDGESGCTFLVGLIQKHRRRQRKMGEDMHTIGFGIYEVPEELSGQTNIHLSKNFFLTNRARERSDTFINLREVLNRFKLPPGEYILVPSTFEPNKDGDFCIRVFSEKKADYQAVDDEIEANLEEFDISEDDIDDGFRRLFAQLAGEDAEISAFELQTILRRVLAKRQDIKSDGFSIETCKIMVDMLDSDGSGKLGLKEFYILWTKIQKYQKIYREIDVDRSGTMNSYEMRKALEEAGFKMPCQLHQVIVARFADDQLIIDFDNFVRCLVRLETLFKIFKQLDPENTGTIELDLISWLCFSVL
The experiment in a line: Compound was evaluated for the inhibition of Cysteine protease Calpain 2. The essentials: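 Calpain assay in 25 mM Tris, pH 8.0, with 10 mM CaCl₂ and 5% DMSO. Suc-Leu-AMC hydrolysis was read as initial velocity (t = 30-60 s) after a 30 s delay, at room temperature. Five or more inhibitor concentrations (not above 2 × K_obs) were used at two fixed substrate levels. Ki came from Dixon plots (1/v vs I) averaged over triplicates.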
Compound `CCNC(=O)C(=O)C(CC)NC(=O)C(CC(C)C)NC(=O)Cc1cccc2ccccc12` (centres undefined) [3-[4-Methyl-2-(2-naphthalen-1-yl-acetylamino)-pentanoylamino]-2-oxo-pentanoic acid ethylamide] gave a Ki of 250 nM.

`CCC(NC(=O)C(CC(C)C)NC(=O)OCc1ccccc1)C(=O)C(=O)NCCc1ccc(O)cc1` (centres undefined) [(1-{1-[2-(4-Hydroxy-phenyl)-ethylaminooxalyl]-propylcarbamoyl}-3-methyl-butyl)-carbamic acid benzyl ester] returned a Ki of 60 nM.

In turn, `CCC(NC(=O)C(CC(C)C)NC(=O)OCc1ccccc1)C(=O)C(=O)NCC(OC)OC` (centres undefined) [{1-[1-(2,2-Dimethoxy-ethylaminooxalyl)-propylcarbamoyl]-3-methyl-butyl}-carbamic acid benzyl ester] returned a Ki of 100 nM.

With `CCNC(=O)C(=O)C(CC)NC(=O)C(CC(C)C)NC(=O)c1nccc2ccccc12` (centres undefined) [Isoquinoline-1-carboxylic acid [1-(1-ethylaminooxalyl-propylcarbamoyl)-3-methyl-butyl]-amide], the affinity corresponds to a Ki of 110 nM.

In turn, `CC(C)CC(NC(=O)C(c1ccccc1)c1ccccc1)C(=O)NC(Cc1ccccc1)C(=O)C(=O)NCC(O)c1ccccc1` (centres undefined) [2-Diphenylacetylamino-4-methyl-pentanoic acid [1-benzyl-2-(2-hydroxy-2-phenyl-ethylcarbamoyl)-2-oxo-ethyl]-amide] displayed an inhibition constant (Ki) of 730 nM.

The compound `CCC(NC(=O)C(CC(C)C)NC(=O)OCc1ccccc1)C(=O)C(=O)NCC(O)c1cccc2ccccc12` (centres undefined) [{1-[1-(2-Hydroxy-2-naphthalen-1-yl-ethylaminooxalyl)-propylcarbamoyl]-3-methyl-butyl}-carbamic acid benzyl ester] had a Ki of 170 nM.

Compound `CCNC(=O)C(=O)C(CC)NC(=O)C(CC(C)C)NC(=O)c1ccc2ccccc2n1` (centres undefined) [Quinoline-2-carboxylic acid [1-(1-ethylaminooxalyl-propylcarbamoyl)-3-methyl-butyl]-amide] showed an inhibition constant (Ki) of 300 nM.

With `CC(C)CC(NC(=O)OCc1ccccc1)C(=O)NC(Cc1ccccc1)C(=O)C(=O)NCCCN1CCOCC1` (centres undefined) [{1-[1-Benzyl-2-(3-morpholin-4-yl-propylcarbamoyl)-2-oxo-ethylcarbamoyl]-3-methyl-butyl}-carbamic acid benzyl ester], affinity was put at a Ki of 330 nM.

Regarding `CC(C)CC(NC(=O)OCc1ccccc1)C(=O)NC(Cc1ccccc1)C(=O)C(=O)NCC(O)c1ccc(Oc2ccccc2)cc1` (centres undefined) [(1-{1-Benzyl-2-[2-hydroxy-2-(4-phenoxy-phenyl)-ethylcarbamoyl]-2-oxo-ethylcarbamoyl}-3-methyl-butyl)-carbamic acid benzyl ester], affinity was put at a Ki of 170 nM.

Compound `CCC(NC(=O)C(CC(C)C)NC(=O)OCc1ccccc1)C(=O)C(=O)NCc1nccc2ccccc12` (centres undefined) [{1-[1-(Isoquinolin-1-ylmethyl)-aminooxalyl]-propylcarbamoyl}-3-methyl-butyl)-carbamic acid benzyl ester] registered a Ki of 150 nM.

In turn, `CCC(NC(=O)C(CC(C)C)NC(=O)OCc1ccccc1)C(=O)C(=O)NCCc1ccc(OC)cc1` (centres undefined) [(1-{1-[2-(4-Methoxy-phenyl)-ethylaminooxalyl]-propylcarbamoyl}-3-methyl-butyl)-carbamic acid benzyl ester] showed a Ki of 46 nM.

The compound `CCC(NC(=O)C(CC(C)C)NC(=O)C(c1ccccc1)c1ccccc1)C(=O)C(=O)NCc1ccccn1` (centres undefined) [3-(2-Diphenylacetylamino-4-methyl-pentanoylamino)-2-oxo-pentanoic acid (pyridin-2-ylmethyl)-amide] returned a Ki of 90 nM.

The compound `CCC(NC(=O)C(CC(C)C)NC(=O)OCc1ccccc1)C(=O)C(=O)NCCCn1ccnc1` (centres undefined) [{1-[1-(3-Imidazol-1-yl-propylaminooxalyl)-propylcarbamoyl]-3-methyl-butyl}-carbamic acid benzyl ester] registered a Ki of 68 nM.

Compound `CCC(NC(=O)C(CC(C)C)NC(=O)OCc1ccccc1)C(=O)C(=O)NCCNC(=O)CCCC[C@@H]1SC[C@@H]2NC(=O)N[C@@H]21` (stereo partly drawn) [[3-Methyl-1-(1-{2-[5-((3aR,6S,6aS)-2-oxo-hexahydro-thieno[3,4-d]imidazol-6-yl)-pentanoylamino]-ethylaminooxalyl}-propylcarbamoyl)-butyl]-carbamic acid benzyl ester] gave a Ki of 280 nM.

The compound `CCC(NC(=O)C(CC(C)C)NC(=O)OCc1ccccc1)C(=O)C(=O)NCC(O)c1ccccc1` (centres undefined) [{1-[1-(2-Hydroxy-2-phenyl-ethylaminooxalyl)-propylcarbamoyl]-3-methyl-butyl}-carbamic acid benzyl ester] showed a Ki of 15 nM.

Consider `CC(C)CC(NC(=O)OCc1ccccc1)C(=O)NC(Cc1ccccc1)C(=O)C(=O)NCC(O)c1cccc(Oc2cccc(C(F)(F)F)c2)c1` (centres undefined) [[1-(1-Benzyl-2-{2-hydroxy-2-[3-(3-trifluoromethyl-phenoxy)-phenyl]-ethylcarbamoyl}-2-oxo-ethylcarbamoyl)-3-methyl-butyl]-carbamic acid benzyl ester], for which affinity was put at a Ki of 450 nM.

For `CCC(NC(=O)C(CC(C)C)NC(=O)OCc1ccccc1)C(=O)C(=O)NCCc1cccc(OC)c1` (centres undefined) [(1-{1-[2-(3-Methoxy-phenyl)-ethylaminooxalyl]-propylcarbamoyl}-3-methyl-butyl)-carbamic acid benzyl ester], the affinity, expressed as Ki, was 86 nM.

As to `CCC(NC(=O)C(CC(C)C)NC(=O)OCc1ccccc1)C(=O)C(=O)NCC(O)c1cccc(C(F)(F)F)c1` (centres undefined) [(1-{1-[2-Hydroxy-2-(3-trifluoromethyl-phenyl)-ethylaminooxalyl]-propylcarbamoyl}-3-methyl-butyl)-carbamic acid benzyl ester], affinity was put at a Ki of 180 nM.

`CC(C)CC(NC(=O)OCc1ccccc1)C(=O)NC(Cc1ccccc1)C(=O)C(=O)NCC(O)c1cccc(Oc2ccccc2)c1` (centres undefined) [(1-{1-Benzyl-2-[2-hydroxy-2-(3-phenoxy-phenyl)-ethylcarbamoyl]-2-oxo-ethylcarbamoyl}-3-methyl-butyl)-carbamic acid benzyl ester] showed a Ki of 340 nM.

With `CCNC(=O)C(=O)C(CC)NC(=O)C(CC(C)C)NC(=O)C(c1ccccc1)c1ccccc1` (centres undefined) [3-(2-Diphenylacetylamino-4-methyl-pentanoylamino)-2-oxo-pentanoic acid ethylamide], the Ki came out at 1200 nM.

Compound `CCC(NC(=O)C(CC(C)C)NC(=O)OCc1ccccc1)C(=O)C(=O)NCCc1c[nH]c2ccccc12` (centres undefined) [(1-{1-[2-(1H-Indol-3-yl)-ethylaminooxalyl]-propylcarbamoyl}-3-methyl-butyl)-carbamic acid benzyl ester] gave a Ki of 50 nM.

The compound `CNC(=O)C(=O)C(Cc1ccccc1)NC(=O)C(CC(C)C)NC(=O)OCc1ccccc1` (centres undefined) [[1-(1-Benzyl-2-methylcarbamoyl-2-oxo-ethylcarbamoyl)-3-methyl-butyl]-carbamic acid benzyl ester] had a Ki of 150 nM.

In turn, `CC(C)CC(NC(=O)OCc1ccccc1)C(=O)NC(Cc1ccccc1)C(=O)C(=O)NCC(O)c1ccccc1` (centres undefined) [{1-[1-Benzyl-2-(2-hydroxy-2-phenyl-ethylcarbamoyl)-2-oxo-ethylcarbamoyl]-3-methyl-butyl}-carbamic acid benzyl ester] registered a Ki of 50 nM.

`CCC(NC(=O)C(CC(C)C)NC(=O)OCc1ccccc1)C(=O)C(=O)NCC(O)c1c(F)c(F)c(F)c(F)c1F` (centres undefined) [{1-[1-(2-Hydroxy-2-pentafluorophenyl-ethylaminooxalyl)-propylcarbamoyl]-3-methyl-butyl}-carbamic acid benzyl ester] registered a Ki of 200 nM.

Take `CCC(NC(=O)C(CC(C)C)NC(=O)OCc1ccccc1)C(=O)C(=O)NCc1ccncc1` (centres undefined) [{3-Methyl-1-[1-(pyridin-4-ylmethyl)-aminooxalyl]-propylcarbamoyl}-butyl)-carbamic acid benzyl ester]: the Ki came out at 110 nM.

As for `CCC(NC(=O)C(CC(C)C)NC(=O)OCc1ccccc1)C(=O)C(=O)NCCCCCO` (centres undefined) [{1-[1-(5-Hydroxy-pentylaminooxalyl)-propylcarbamoyl]-3-methyl-butyl}-carbamic acid benzyl ester], the Ki stood at 51 nM.

In turn, `CCC(NC(=O)C(CC(C)C)NC(=O)OCc1ccccc1)C(=O)C(=O)NCC(O)c1cccc(Oc2cccc(C(F)(F)F)c2)c1` (centres undefined) [[1-(1-{2-Hydroxy-2-[3-(3-trifluoromethyl-phenoxy)-phenyl]-ethylaminooxalyl}-propylcarbamoyl)-3-methyl-butyl]-carbamic acid benzyl ester] gave a Ki of 280 nM.

With `CC(C)CC(NC(=O)OCc1ccccc1)C(=O)NC(Cc1ccccc1)C(=O)C(=O)NCc1ccc2ccccc2n1` (centres undefined) [(1-{1-Benzyl-2-oxo-2-[(quinolin-2-ylmethyl)-carbamoyl]-ethylcarbamoyl}-3-methyl-butyl)-carbamic acid benzyl ester], the Ki amounted to 23 nM.

With `CCC(NC(=O)C(CC(C)C)NC(=O)C(c1ccccc1)c1ccccc1)C(=O)C(=O)NCCCN1CCOCC1` (centres undefined) [3-(2-Diphenylacetylamino-4-methyl-pentanoylamino)-2-oxo-pentanoic acid (3-morpholin-4-yl-propyl)-amide], affinity was put at a Ki of 110 nM.
